Experimental data as given in ChEMBL document CHEMBL3763134, “Arylpiperidines as a new class of oxidosqualene cyclase inhibitors” (Eur J Med Chem, 2016).
pIC50: −log10 of the molar value. The source made the active and inactive calls. The calls are words filed in the database; no cut-off is given here.

Assays:
[1] = target: T1, Lanosterol synthase (Homo sapiens) (UniProt P48449); test: Inhibition of OSC in human HL60 cells assessed as accumulation of 2,3-oxidosqualene by GC-MS method; format: cell-based; conditions: HL-60
T1 sequence (whole entry): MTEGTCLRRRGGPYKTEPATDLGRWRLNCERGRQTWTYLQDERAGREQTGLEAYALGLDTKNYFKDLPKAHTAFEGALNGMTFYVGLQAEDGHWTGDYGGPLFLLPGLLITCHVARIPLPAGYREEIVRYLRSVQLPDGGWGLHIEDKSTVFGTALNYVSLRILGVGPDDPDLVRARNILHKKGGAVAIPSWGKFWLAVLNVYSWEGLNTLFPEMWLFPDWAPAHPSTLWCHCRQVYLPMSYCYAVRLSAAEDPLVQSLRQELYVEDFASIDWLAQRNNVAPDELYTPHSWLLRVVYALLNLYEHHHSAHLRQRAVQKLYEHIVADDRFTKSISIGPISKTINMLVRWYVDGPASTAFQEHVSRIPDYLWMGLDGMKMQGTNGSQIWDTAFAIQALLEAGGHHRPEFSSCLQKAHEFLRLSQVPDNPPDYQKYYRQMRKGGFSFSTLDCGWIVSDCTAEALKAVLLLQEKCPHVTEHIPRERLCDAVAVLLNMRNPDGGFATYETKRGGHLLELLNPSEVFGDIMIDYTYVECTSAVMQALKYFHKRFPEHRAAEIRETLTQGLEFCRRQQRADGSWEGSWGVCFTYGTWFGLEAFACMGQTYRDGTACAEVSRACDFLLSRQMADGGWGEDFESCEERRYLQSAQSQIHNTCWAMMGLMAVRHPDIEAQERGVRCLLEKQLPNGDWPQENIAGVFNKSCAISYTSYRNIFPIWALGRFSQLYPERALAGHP
Procedure, shortened: (§1)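 Qualitative whole-cell screen: human HL-60 cells incubated with compound, then lysed and extracted; sterol pattern analysed by GC-MS. Enzyme target assigned from characteristic precursor accumulation: 2,3-oxidosqualene for OSC, 7-dehydrocholesterol for dehydrocholesterol reductase.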

HL-60 = test: Inhibition of total cholesterol biosynthesis in human HL60 cells assessed as incorporation of 2-13C-acetate by GC-MS analysis; format: functional, cell-based
Procedure, shortened: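 HL-60 cells incubated with inhibitor in presence of 2-13C-acetate; newly made 13C-labelled cholesterol distinguished from unlabelled pre-existing cholesterol by GC-MS after extraction; IC50 for total cholesterol biosynthesis derived; triplicate experiments.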

[2] = Cytotoxicity against human HL60 cells after 24 hrs by MTT assay; format: cell-based; conditions: HL-60, 24 h
Procedure, shortened: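 MTT assay on human leukaemia HL-60 cells, following Mosmann; cisplatin as reference; triplicate experiments.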

Saccharomyces cerevisiae = test: Inhibition of ergosterol biosynthesis in Saccharomyces cerevisiae DSM 1333 at 0.2 to 0.5 times MIC after 48 hrs by GC-MS analysis; format: functional, organism-based
Procedure, shortened: (§2)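 Whole-cell sterol-pattern assay analogous to the cholesterol one, run on S. cerevisiae, Yarrowia lipolytica and Candida glabrata; accumulation of precursor sterols and cellular ergosterol content followed.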

Yarrowia lipolytica = test: Inhibition of ergosterol biosynthesis in Yarrowia lipolytica DSM 1345 at 0.2 to 0.5 times MIC after 48 hrs by GC-MS analysis; format: functional, organism-based; procedure, shortened: as §2
Nakaseomyces glabratus = test: Inhibition of ergosterol biosynthesis in Candida glabrata DSM 11226 at 0.2 to 0.5 times MIC after 48 hrs by GC-MS analysis; format: functional, organism-based; procedure, shortened: as §2
Lanosterol synthase = target: T2, Lanosterol synthase (Homo sapiens, UniProt P48449); test: Inhibition of human OSC expressed in recombinant Saccharomyces cerevisiae SMY8 using [14C]-(3S)-2,3-oxidosqualene as substrate
T2 sequence (P48449 whole entry): T1 sequence (whole entry)
Procedure, shortened: (§3)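 Homogenates of yeast cultures (SMY8 expressing human or T. cruzi OSC; wild-type S. cerevisiae FL100) incubated with radiolabelled 2,3-oxidosqualene at increasing inhibitor concentrations; IC50 as mean of two separate experiments, each in duplicate.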

[3] = Inhibition of Trypanosoma cruzi OSC expressed in recombinant Saccharomyces cerevisiae SMY8 using [14C]-(3S)-2,3-oxidosqualene as substrate; procedure, shortened: as §3
[4] = Inhibition of Saccharomyces cerevisiae FL100 wild type OSC using [14C]-(3S)-2,3-oxidosqualene as substrate; procedure, shortened: as §3
[5] = Inhibition of Saccharomyces cerevisiae OSC expressed in recombinant Saccharomyces cerevisiae SMY8 using [14C]-(3S)-2,3-oxidosqualene as substrate
[6] = target: T3, 7-dehydrocholesterol reductase (Homo sapiens) (UniProt Q9UBM7); test: Inhibition of 7-dehydrocholesterol reductase in human HL60 cells assessed as accumulation of 7-dehydrocholesterol by GC-MS method; format: cell-based; conditions: HL-60; procedure, shortened: as §1
T3 sequence (whole entry): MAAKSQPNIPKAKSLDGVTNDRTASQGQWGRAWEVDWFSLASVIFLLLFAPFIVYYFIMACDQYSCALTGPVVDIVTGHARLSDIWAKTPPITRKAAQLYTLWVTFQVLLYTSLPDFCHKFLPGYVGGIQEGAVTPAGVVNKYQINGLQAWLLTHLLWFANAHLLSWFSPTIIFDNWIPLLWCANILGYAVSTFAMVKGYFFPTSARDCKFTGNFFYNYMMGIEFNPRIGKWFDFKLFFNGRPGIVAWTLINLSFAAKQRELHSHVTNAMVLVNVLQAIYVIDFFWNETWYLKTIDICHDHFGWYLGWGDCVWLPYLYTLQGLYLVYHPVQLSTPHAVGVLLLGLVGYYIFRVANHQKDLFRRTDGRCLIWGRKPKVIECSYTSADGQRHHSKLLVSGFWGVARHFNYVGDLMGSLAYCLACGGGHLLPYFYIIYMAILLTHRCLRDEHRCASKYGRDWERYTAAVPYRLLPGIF

SMILES	inhibition [1]	pIC50 (HL-60)	pIC50 [2]	inhibition (Saccharomyces cerevisiae)	inhibition (Yarrowia lipolytica)	inhibition (Nakaseomyces glabratus)	pIC50 (Lanosterol synthase)	pIC50 [3]	pIC50 [4]	pIC50 [5]	inhibition [6]
CN1CCC=C(c2ccc(CN(C)Cc3ccc4ccccc4c3)cc2)C1	Active	6.43	< 4.30	inactive	inactive	inactive	< 5.00	< 5.00	< 5.00		
CN1CCC=C(c2ccc(CN(C)C/C=C/c3ccc([N+](=O)[O-])cc3)cc2)C1	Active	5.89	< 4.30	inactive	inactive	inactive					
CN(Cc1ccc(Cl)cc1)Cc1ccc(-c2cccnc2)cc1			4.68								
COC(=O)c1ccc(CN(C)Cc2ccc(C3=CCCN(C)C3)cc2)cc1			< 4.30								
CN1CCC(c2ccc(CN(C)Cc3ccc(Cl)cc3)cc2)CC1	Active	6.59	< 4.30	inactive	inactive	inactive	6.29	< 5.00	5.32		
CC(C)CCCN(C)Cc1ccc(C2=CCCN(C)C2)cc1			< 4.30								
CN1CCC=C(c2ccc(CN(C)Cc3ccc([N+](=O)[O-])cc3)cc2)C1	Active	5.64	4.55	inactive	inactive	inactive					
CC(C)CN(C)Cc1ccc(C2CCCN(C)C2)cc1 (racemic)			< 4.30								
CN(C)Cc1ccc([C@H]2CC[C@H](N(C)C(=O)c3ccc(Cl)cc3)CC2)cc1	Active	6.51	< 4.30								
C=CCN(C)CCCCCCOc1ccc(C(=O)c2ccc(Br)cc2)c(F)c1	Active	7.04	5.10							6.05	
CN(Cc1ccc(C2CCCN(C)C2)cc1)Cc1ccc2ccccc2c1 (racemic)	Active	5.88	4.40				5.07	< 5.00	< 5.00		
CN(Cc1ccc(Cl)cc1)Cc1ccc(C2CCCN(C)C2)cc1 (configuration not stated)	Active	5.89	< 4.30				5.69	< 5.00	< 5.00		
CN1CCC=C(c2ccc(CN(C)Cc3ccccc3)cc2)C1			< 4.30								
CN1CCC=C(c2ccc(CN(C)CCCc3ccccc3)cc2)C1	Active		< 4.30	inactive	inactive	inactive					
COc1ccc(CN(C)Cc2ccc(C3=CCCN(C)C3)cc2)cc1			< 4.30								
CN(CCCc1ccccc1)Cc1ccc(C2CCCN(C)C2)cc1 (racemic)	Active		< 4.30								
CN1CCCC(c2ccc3c(c2)CCC3N(C)Cc2ccc(Cl)cc2)C1 (racemic)	Active	6.85	< 4.30	inactive	inactive	inactive	5.37	< 5.00	< 5.00		
CC(C)CCN(C)Cc1ccc(C2CCCN(C)C2)cc1 (racemic)			< 4.30								
CC(C)CN(C)Cc1ccc(C2=CCCN(C)C2)cc1			< 4.30								
CN1CCC=C(c2ccc(CN(C)Cc3ccc(Cl)cc3)cc2)C1	Active	5.67	< 4.30	inactive	inactive	inactive	5.60	< 5.00	5.20		
CN1CCC=C(c2ccc(CN(C)C/C=C/c3ccccc3)cc2)C1	Active	6.17	< 4.30	inactive	inactive	inactive	5.28	< 5.00	< 5.00		
CN(C/C=C/c1ccccc1)Cc1ccc(-c2cccnc2)cc1			4.36								
CN(Cc1ccc(Cl)cc1)Cc1cn(C2CCCN(C)C2)nn1 (racemic)			< 4.30								Active
CC(C)CCCN(C)Cc1ccc(C2CCCN(C)C2)cc1 (racemic)			< 4.30								
CC(C)CCN(C)Cc1ccc(C2=CCCN(C)C2)cc1			< 4.30								
CN(C/C=C/c1ccccc1)Cc1ccc(C2CCCN(C)C2)cc1 (configuration not stated)	Active	5.96	< 4.30				5.69	< 5.00	< 5.00		
